The results in this text go back to ChEMBL document CHEMBL1799979, “Antifolate and antiproliferative activity of 6,8,10-triazaspiro[4.5]deca-6,8-dienes and 1,3,5-triazaspiro[5.5]undeca-1,3-dienes” (Bioorg Med Chem, 2010).

As a reminder, the IC50 is the midpoint of a concentration-inhibition curve.

For assay [1], the system named is A549. The assay can be described thus: Antiproliferative activity against human A549 cells after 72 hrs by fluorometric microculture cytotoxicity assay. The following applies: A549, 72 h.
For assay [2], the target named is T1, Dihydrofolate reductase (Bos taurus, UniProt P00376).
T1 sequence (P00376 whole entry): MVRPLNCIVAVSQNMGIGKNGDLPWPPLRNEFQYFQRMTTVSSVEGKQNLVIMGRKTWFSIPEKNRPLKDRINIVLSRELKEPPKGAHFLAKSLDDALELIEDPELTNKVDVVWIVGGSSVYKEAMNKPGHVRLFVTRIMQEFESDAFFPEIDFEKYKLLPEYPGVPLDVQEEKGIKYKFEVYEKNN
The assay can be described thus: Inhibition of bovine liver DHFR using dihydrofolic acid substrate by UV-visible spectrophotometry.

Assay [3] deals with A549. The assay can be described thus: Growth inhibition of human A549 cells assessed as cell growth at 270 nM after 72 hrs by fluorometric microculture cytotoxicity assay in presence of 100 uM hypoxanthine relative to untreated control. The class given is functional. More on the design: scale not given: the % may be the effect or the level left. In short, it runs like this: (§1)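 A549 cells were seeded and incubated 24 h, then medium was swapped for medium holding a fixed compound concentration alone, or with 20 µM thymidine, 100 µM hypoxanthine, or both. Twelve wells were used per solution, with solvent-matched controls. After 72 h, cells were PBS-washed, given FDA 2 µg/mL for 45 min at 37 °C, and fluorescence read at ex 485/em 535 nm. Growth is relative to control, as mean (SEM), n = 3.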

In assay [4] the test system is A549. The assay can be described thus: Growth inhibition of human A549 cells assessed as cell growth at 270 nM after 72 hrs by fluorometric microculture cytotoxicity assay in presence of 100 uM hypoxanthine and 20 uM thymidine relative to untreated control. The class given is functional. More on the design: scale not given: the % may be the effect or the level left. In short, it runs like this:
as §1

In assay [5] the test system is A549. The assay can be described thus: Growth inhibition of human A549 cells assessed as cell growth at 270 nM after 72 hrs by fluorometric microculture cytotoxicity assay in presence of 20 uM thymidine relative to untreated control. In kind it is functional. More on the design: scale not given: the % may be the effect or the level left. In short, it runs like this: as §1

Assay [6] concerns A549. The assay can be described thus: Growth inhibition of human A549 cells assessed as cell growth at 270 nM after 72 hrs by fluorometric microculture cytotoxicity assay relative to untreated control. The class given is functional. The settings on record: A549, 72 h, read-out: Activity. In short, it runs like this:
as §1

Assay [7] concerns A549. The assay can be described thus: Growth inhibition of human A549 cells assessed as cell growth at 370 nM after 72 hrs by fluorometric microculture cytotoxicity assay in presence of 20 uM thymidine relative to untreated control. The class given is functional. Details: scale not given: the % may be the effect or the level left. A digest of the protocol: as §1
The subject of assay [8] is A549. The assay can be described thus: Growth inhibition of human A549 cells assessed as cell growth at 370 nM after 72 hrs by fluorometric microculture cytotoxicity assay relative to untreated control. The settings on record: A549, 72 h, read-out: Activity. In kind it is functional. A digest of the protocol: as §1
Assay [9] relates to A549. The assay can be described thus: Growth inhibition of human A549 cells assessed as cell growth at 370 nM after 72 hrs by fluorometric microculture cytotoxicity assay in presence of 100 uM hypoxanthine relative to untreated control. The class given is functional. Details: scale not given: the % may be the effect or the level left. A digest of the protocol:
as §1

For assay [10], the system named is A549. The assay can be described thus: Growth inhibition of human A549 cells assessed as cell growth at 370 nM after 72 hrs by fluorometric microculture cytotoxicity assay in presence of 100 uM hypoxanthine and 20 uM thymidine relative to untreated control. The class given is functional. More on the design: scale not given: the % may be the effect or the level left. In short, it runs like this: as §1

Assay [11] has as its system A549. The assay can be described thus: Growth inhibition of human A549 cells assessed as cell growth at 6.4 uM after 72 hrs by fluorometric microculture cytotoxicity assay relative to untreated control. The class given is functional. The settings on record: A549, 72 h, read-out: Activity. In short, it runs like this: as §1
Assay [12] has as its system A549. The assay can be described thus: Growth inhibition of human A549 cells assessed as cell growth at 6.4 uM after 72 hrs by fluorometric microculture cytotoxicity assay in presence of 100 uM hypoxanthine and 20 uM thymidine relative to untreated control. In kind it is functional. More on the design: scale not given: the % may be the effect or the level left. In short, it runs like this: as §1

Assay [13] has as its system A549. The assay can be described thus: Growth inhibition of human A549 cells assessed as cell growth at 6.4 uM after 72 hrs by fluorometric microculture cytotoxicity assay in presence of 100 uM hypoxanthine relative to untreated control. Details: scale not given: the % may be the effect or the level left. In kind it is functional. In short, it runs like this:
as §1

The test system of assay [14] is A549. The assay can be described thus: Growth inhibition of human A549 cells assessed as cell growth at 6.4 uM after 72 hrs by fluorometric microculture cytotoxicity assay in presence of 20 uM thymidine relative to untreated control. The class given is functional. Details: scale not given: the % may be the effect or the level left. A digest of the protocol: as §1

For `N#Cc1ccc(OCCCON2C(N)=NC(N)=NC23CCCC3)cc1`, the IC50 is 60.7 nM in [1] and 7.6 nM in [2].
For `NC1=NC2(CCCC2)N(OCCCOc2ccc(F)cc2)C(N)=N1`, the values for the IC50 in assay [1] and in assay [2] were 58.8 nM and 10.1 nM, respectively.
Regarding `COc1ccc(OCCCON2C(N)=NC(N)=NC23CCCC3)cc1`, the IC50 in assay [1] turned out to be 59.1 nM; in assay [2] it was 11.2 nM.
With `Cl.NC1=NC2(CCCC2)N(OCCCOc2ccc(Cl)cc2)C(N)=N1`, the values for the Activity in assay [3], in [4] and in assay [5] were 14.3%, 90% and 68%, respectively. For the same molecule, the results for the IC50 in [1] and in assay [2] were 27.1 nM and 7.2 nM, respectively. Moreover, the growth at 0.27 µM in [6] came to 15.2%.
As to `NC1=NC2(CCCCC2)N(OCCCOc2ccc([N+](=O)[O-])cc2)C(N)=N1`, the IC50 in [1] is 329 nM; in assay [2] it was 14.7 nM.
For the molecule `N#Cc1ccc(OCCCON2C(N)=NC(N)=NC23CCCCC3)cc1`, the results for the IC50 in [1] and in assay [2] were 116 nM and 9.7 nM, respectively.
As to `NC1=NC2(CCCCC2)N(OCCCOc2ccc(Cl)cc2)C(N)=N1`, the IC50 in [1] came out at 49.6 nM; in [2] it was 13.8 nM.
`COc1ccc(OCCCON2C(N)=NC(N)=NC23CCCCC3)cc1`: the values for the IC50 in assay [1] and in assay [2] were 51.6 nM and 6.1 nM, respectively.
`CC(C)(C)c1ccc(OCCCON2C(N)=NC(N)=NC23CCCC3)cc1`: the IC50 stood at 160 nM in [1] and 17 nM in assay [2].
In turn, `NC1=NC2(CCCCC2)N(OCCCOc2ccccc2)C(N)=N1` gave an IC50 in assay [1] of 69.7 nM.
For `Cc1ccc(OCCCON2C(N)=NC(N)=NC23CCCC3)cc1`, the results for the IC50 in assay [1] and in assay [2] were 48.1 nM and 9.5 nM, respectively.
Take `NC1=NC2(CCCC2)N(OCCCOc2ccc([N+](=O)[O-])cc2)C(N)=N1`: the IC50 in assay [1] worked out at 65.8 nM; in assay [2], 8.4 nM.
Molecule `CN(Cc1cnc2nc(N)nc(N)c2n1)c1ccc(C(=O)N[C@@H](CCC(=O)O)C(=O)O)cc1` [METHOTREXATE] registered an IC50 in assay [1] of 37.4 nM. Moreover, the Activity is reported as 77.3% in assay [7], 16% in assay [9] and 96.6% in [10]. For the same molecule, in assay [8], the growth at 0.37 µM stood at 14.3%.
Consider `CC(=O)c1ccc(OCCCON2C(N)=NC(N)=NC23CCCCC3)cc1`, for which the IC50 in assay [1] is 145 nM; in [2], 13.3 nM.
As to `Nc1nc2[nH]cc(CCc3ccc(C(=O)N[C@@H](CCC(=O)O)C(=O)O)cc3)c2c(=O)[nH]1` [PEMETREXED], the growth at 6.4 µM in assay [11] is 11.7%. Moreover, the values for the Activity in assay [12], in assay [13] and in [14] were 99.3%, 12.6% and 84.5%, respectively.
As to `NC1=NC2(CCCCC2)N(OCCCOc2ccc(S(N)(=O)=O)cc2)C(N)=N1`, the IC50 in assay [1] was 166 nM; in [2], 5.6 nM.
As to `Cc1ccc(OCCCON2C(N)=NC(N)=NC23CCCCC3)cc1`, the IC50 came to 83.3 nM in assay [1] and 17.5 nM in assay [2].
For `CC(=O)c1ccc(OCCCON2C(N)=NC(N)=NC23CCCC3)cc1`, the IC50 in assay [1] was 59.8 nM; in [2], 9.2 nM.
`NC1=NC2(CCCC2)N(OCCCOc2ccccc2)C(N)=N1` returned an IC50 in assay [1] of 40.2 nM.
For the molecule `CC(C)(C)c1ccc(OCCCON2C(N)=NC(N)=NC23CCCCC3)cc1`, the IC50 in assay [1] is 496 nM; in assay [2], 21.5 nM.
Consider `NC1=NC2(CCCCC2)N(OCCCOc2ccc(F)cc2)C(N)=N1`, for which the IC50 was 59.2 nM in [1] and 15.4 nM in [2].
